Source: ChEMBL document CHEMBL4825680, “Structure-based discovery of potent and selective small-molecule inhibitors targeting signal transducer and activator of transcription 3 (STAT3)” (Eur J Med Chem, 2021)
Calls of active or inactive are those of the source. The rule behind the calls is not given here.

What was measured:
[1] = Toxicity in mouse xenografted with human MDA-MB-231-4175 cells assessed as morphological change in kidney at 5 to 15 mg/kg, […] once daily for 20 days by HE staining based assay; type: organism-based; conditions: in vivo, iv, 480 h, dose 5-15 mg/kg, time 20 day
Summary of the method: (§1)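 Female NOD-SCID mice aged 4–5 weeks, given 2×10^6–3×10^6 MDA-MB-231-4175 cells subcutaneously in the flank. At about 100 mm³ tumour volume, randomised n=6/group: vehicle (PBS with 15% Cremophor EL), 5 or 15 mg/kg intraperitoneally daily. Killed at day 20; heart, liver, spleen, lung and kidney collected for morphological examination.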

MDA231-LM2-4175 [2] = assay: Antitumor activity against human MDA231-LM2-4175 cells xenografted in mouse assessed as reduction in pY705-STAT3 expression at 5 to 15 mg/kg, iv administered once daily for 20 days by Western blotting analysis; type: functional, organism-based; conditions: dose 5-15 mg/kg, time 20.0 day
[3] = biological target: T1, Signal transducer and activator of transcription 3 (Homo sapiens, UniProt P40763); assay: Inhibition of STAT3 in human MDA-MB-468 cells assessed as downregulation of Bcl-xL expression at 0.3 to 3 uM after 24 hrs by western blot analysis; type: cell-based; conditions: dose 0.3-3 µM
T1 sequence (P40763 whole entry): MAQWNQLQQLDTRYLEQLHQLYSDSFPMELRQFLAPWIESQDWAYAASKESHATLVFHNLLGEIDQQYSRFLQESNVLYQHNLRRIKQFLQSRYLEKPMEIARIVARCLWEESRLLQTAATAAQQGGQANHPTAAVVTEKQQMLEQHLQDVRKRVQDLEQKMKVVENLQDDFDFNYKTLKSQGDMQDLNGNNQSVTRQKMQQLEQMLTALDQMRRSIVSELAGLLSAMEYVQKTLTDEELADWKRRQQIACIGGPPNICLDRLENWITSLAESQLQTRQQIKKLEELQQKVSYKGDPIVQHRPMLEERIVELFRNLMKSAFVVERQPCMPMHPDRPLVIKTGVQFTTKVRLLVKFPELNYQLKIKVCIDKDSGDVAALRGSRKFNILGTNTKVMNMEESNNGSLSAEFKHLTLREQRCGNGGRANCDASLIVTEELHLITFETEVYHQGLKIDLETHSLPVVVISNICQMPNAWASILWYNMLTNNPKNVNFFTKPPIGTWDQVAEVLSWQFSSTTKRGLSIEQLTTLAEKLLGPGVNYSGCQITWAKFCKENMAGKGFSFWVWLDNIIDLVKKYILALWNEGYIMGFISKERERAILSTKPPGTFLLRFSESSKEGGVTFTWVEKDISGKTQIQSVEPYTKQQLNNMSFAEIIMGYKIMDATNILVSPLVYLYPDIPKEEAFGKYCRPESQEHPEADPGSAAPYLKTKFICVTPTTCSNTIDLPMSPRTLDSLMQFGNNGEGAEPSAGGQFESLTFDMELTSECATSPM
Summary of the method: (§2)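 TNBC cells given vehicle (0.1% DMSO) or graded compound levels for 24 h, lysed in RIPA with PMSF and phosphatase inhibitors. BCA-quantified lysate (20–50 µg) run on SDS-PAGE, transferred to PVDF, blocked in 5% BSA. Probed overnight at 4 °C for Bcl-xL, Mcl-1 and c-Myc, with β-actin. HRP secondary, ECL detection. Three independent experiments.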

MDA-MB-468 = assay: Induction of apoptosis in human MDA-MB-468 cells assessed as early apoptotic cells at 1 uM after 48 hrs by Annexin-V-FITC/propidium iodide staining based flow cytometric analysis (reference value: 2.66%); type: functional
A549 = assay: Antiproliferative activity against human A549 cells; type: functional, cell-based
MDA-MB-231 [4] = assay: Effect on total STAT5 level in human MDA-MB-231 cells at 0.3 to 3 uM after 3 hrs by Western blotting analysis; type: functional, cell-based; conditions: dose 0.3-3 µM
Summary of the method: (§3)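 Breast cancer cells were treated with vehicle (0.1% DMSO) or compound, then lysed in RIPA with PMSF and phosphatase inhibitors. 20–50 μg protein was run on 8 or 12% SDS-PAGE, blotted to PVDF, blocked in 5% BSA, probed with primary antibodies overnight at 4 °C, then HRP secondaries, with ECL detection.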

[5] = biological target: T1, Signal transducer and activator of transcription 3; assay: Inhibition of STAT3 phosphorylation at Ser727 residue in human MDA-MB-231 cells at 3 uM after 3 hrs by Western blotting analysis; type: cell-based
H9c2 = assay: Antiproliferative activity against rat H9C2 cells assessed as reduction in cell viability after 72 hrs by CCK8 assay; type: cell-based; conditions: H9c2, 72 h
Summary of the method: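 Cells seeded at 1000–8000 per well were grown overnight, then exposed to 0.1–100 μM compound or 0.1% DMSO vehicle for 72 h. CCK-8 was added for 0.5–4 h at 37 °C and absorbance read at 480 nm. Viability = (OD compound − blank)/(OD vehicle − blank) × 100, with medium as blank. IC50 fitted from three independent experiments.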

MDA231-LM2-4175 [6] = assay: Effect on total STAT3 level in human MDA231-LM2-4175 cells at 0.3 to 3 uM measured after 3 hrs by Western blot analysis; type: functional, cell-based; conditions: dose 0.3-3 µM; summary of the method: as §3
MDA-MB-231 [7] = assay: Effect on total STAT1 level in human MDA-MB-231 cells at 0.3 to 3 uM after 3 hrs by Western blotting analysis; type: functional, cell-based; conditions: dose 0.3-3 µM; summary of the method: as §3
[8] = biological target: T1, Signal transducer and activator of transcription 3; assay: Inhibition of STAT3 in human HCC70 cells assessed as downregulation of c-Myc expression at 0.3 to 3 uM after 24 hrs by western blot analysis; type: cell-based; conditions: dose 0.3-3 µM; summary of the method: as §2
[9] = biological target: T1, Signal transducer and activator of transcription 3; assay: Inhibition of STAT3 in human MDA-MB-231 cells assessed as downregulation of Mcl-1 expression at 0.3 to 3 uM after 24 hrs by western blot analysis; type: cell-based; conditions: dose 0.3-3 µM; summary of the method: as §2
[10] = Toxicity in NOD/SCID mouse xenografted with patient-derived breast cancer cells assessed as morphological change in lung at 5 to 15 mg/kg, […] once daily for 20 days by HE staining based assay; type: organism-based; conditions: in vivo, iv, dose 5-15 mg/kg, time 20 day
Summary of the method: as §1, with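 “implanted” for “aged 4–5 weeks, given 2×10^6–3×10^6 MDA-MB-231-4175 cells”, “flank with about 2 mm³ TNBC PDX fragments.” for “flank.”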

MDA-MB-231 [11] = assay: Induction of apoptosis in human MDA-MB-231 cells assessed as necrotic cells at 3 uM after 48 hrs by Annexin-V-FITC/propidium iodide staining based flow cytometric analysis (Rvb =0.543%); type: functional
[12] = Induction of apoptosis in human MDA231-LM2-4175 cells assessed as early apoptotic cells at 1 uM after 48 hrs by Annexin-V-FITC/propidium iodide staining based flow cytometric analysis (reference value: 2.49%); type: functional
[13] = biological target: T2, Signal transducer and activator of transcription 5A (Homo sapiens) (UniProt P42229); assay: Inhibition of STAT5 DNA binding in human MDA-MB-231 cells at 3 uM after 3 hrs by EMSA analysis; type: cell-based
T2 sequence (whole entry): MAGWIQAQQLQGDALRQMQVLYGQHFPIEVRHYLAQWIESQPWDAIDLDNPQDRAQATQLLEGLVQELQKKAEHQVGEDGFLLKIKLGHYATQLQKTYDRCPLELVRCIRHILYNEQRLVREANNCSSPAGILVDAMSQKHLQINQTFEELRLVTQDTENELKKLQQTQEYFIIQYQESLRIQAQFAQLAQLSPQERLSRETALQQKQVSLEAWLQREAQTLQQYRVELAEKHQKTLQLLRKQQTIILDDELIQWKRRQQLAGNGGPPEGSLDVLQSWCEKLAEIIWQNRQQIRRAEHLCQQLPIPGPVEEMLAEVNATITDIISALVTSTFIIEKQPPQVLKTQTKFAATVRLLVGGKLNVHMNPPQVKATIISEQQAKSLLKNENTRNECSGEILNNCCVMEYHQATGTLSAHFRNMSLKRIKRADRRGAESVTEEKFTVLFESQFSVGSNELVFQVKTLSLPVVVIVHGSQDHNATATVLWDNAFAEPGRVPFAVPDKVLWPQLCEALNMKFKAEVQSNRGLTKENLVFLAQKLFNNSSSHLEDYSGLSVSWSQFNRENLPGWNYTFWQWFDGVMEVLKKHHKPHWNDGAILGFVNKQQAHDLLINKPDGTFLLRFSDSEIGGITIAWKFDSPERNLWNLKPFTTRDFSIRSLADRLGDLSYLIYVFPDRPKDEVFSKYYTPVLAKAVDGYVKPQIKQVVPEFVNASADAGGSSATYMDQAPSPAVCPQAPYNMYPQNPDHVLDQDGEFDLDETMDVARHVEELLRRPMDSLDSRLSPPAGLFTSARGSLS
Summary of the method: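 Cells exposed to vehicle or compound for 3 h. Nuclear extracts prepared and BCA-quantified. Nuclear protein (8–10 µg) incubated with biotinylated STAT3 or STAT5 probe, resolved on 6% native polyacrylamide gel, transferred to nylon membrane and detected with a gel-shift kit.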

Structure (SMILES): O=C(Cc1c(-c2ccccc2)nc2ccccn12)Nc1ccc2c(c1)S(=O)(=O)C=C2
- Activity [1]: Non-Toxic
- Activity (MDA231-LM2-4175 [2]): Active
- inhibition [3]: Active
- Activity (MDA-MB-468): 24%
- IC50 (A549): 1.1 µM
- Activity (MDA-MB-231 [4]): inactive
- inhibition [5]: Active
- IC50 (H9c2): 6.79 µM
- Activity (MDA231-LM2-4175 [6]): inactive
- Activity (MDA-MB-231 [7]): inactive
- inhibition [8]: Active
- inhibition [9]: Active
- Activity [10]: Non-Toxic
- Activity (MDA-MB-231 [11]): 2.09%
- Activity [12]: 6.17%
- inhibition [13]: inactive
